Assay results as given in ChEMBL document CHEMBL4480452, “Molecular recognition of a branched peptide with HIV-1 Rev Response Element (RRE) RNA” (Bioorg Med Chem, 2019).
Calls of active or inactive are those of the source. The rule behind the calls is not given here.

What was measured:
[1] = molecular target: Rev responsive element (RRE) RNA; assay: Binding affinity to HIV-1 rev response element SL-IIB RNA by 2-Aminopurine-based fluorescence spectrophotometric analysis; assay type: nucleic-acid assay, Human immunodeficiency virus 1
[2] = molecular target: Rev responsive element (RRE) RNA; assay: Binding affinity to HIV-1 rev response element SL-IIB RNA in presence of 10 times RRE DNA by 2-Aminopurine-based fluorescence spectrophotometric analysis; assay type: nucleic-acid assay, Human immunodeficiency virus 1
In short: (§1)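 Same 2-AP titration, run with 10-fold excess of unlabeled competitor nucleic acid. Conditions: 0.1 μM refolded 2-AP RRE SL-IIB RNA, peptide 0–20 μM, pH 7.0 phosphate/KCl/MgCl2 buffer, ex 310 / em 372 nm. Kd from Hill fit, at least duplicate, SD.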

[3] = molecular target: Rev responsive element (RRE) RNA; assay: Binding affinity to HIV-1 rev response element SL-IIB RNA in presence of 10 times no bulge RRE RNA by 2-Aminopurine-based fluorescence spectrophotometric analysis; assay type: nucleic-acid assay, Human immunodeficiency virus 1; in short: as §1
[4] = molecular target: Rev responsive element (RRE) RNA; assay: Binding affinity to HIV-1 rev response element SL-IIB RNA in presence of 10 times TAR RNA by 2-Aminopurine-based fluorescence spectrophotometric analysis; assay type: nucleic-acid assay, Human immunodeficiency virus 1; in short: as §1
[5] = system: Rev responsive element (RRE) RNA; assay: Binding affinity to internal loop and upper stem/ apical loop regions of 5-32P-labeled HIV-1 NL4-3 rev response element SL-IIB RNA by RNases A and V1 based RNase protection assay; assay type: nucleic-acid assay; conditions: Human immunodeficiency virus 1
In short: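 5′-32P-labeled RRE SL-IIB (10 nM) with 200 nM unlabeled RNA, refolded at 95 °C for 3 min and snap-cooled. Incubated with peptide (0–20 μM) on ice for 4 h in 10 mM Tris pH 7, 100 mM KCl, 10 mM MgCl2. Digested on ice with RNase V1 (0.002 U, 10 min) or RNase A (20 ng, 1 h). Cleavage read on 12% denaturing PAGE by autoradiography.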

[6] = system: Rev responsive element (RRE) RNA; assay: Binding affinity to SL1 and SL2 regions of 234 nucleotide long HIV-1 NL4-3 rev response element RNA by SHAPE-MaP technology assay; assay type: nucleic-acid assay; conditions: Human immunodeficiency virus 1
In short: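 234-nt RRE RNA (5 pmol), renatured then folded at 37 °C for 15 min (70 mM Tris pH 8.0, 180 mM KCl, 8 mM MgCl2, 5% glycerol). Peptide added at 1:1 or 1:10 RNA:peptide for 15 min at 37 °C, then 1M7 for 5 min at 37 °C, with DMSO and denaturing controls. Read by MaP reverse transcription, PCR and sequencing; reactivity compared by nucleotide position.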

[7] = system: Rev responsive element (RRE) RNA; assay: Binding affinity to HIV-1 NL4-3 5-32P-labeled rev response element SL-IIB RNA by RNases A and V1 based RNase protection assay; conditions: Human immunodeficiency virus 1

Kd [1] [nM]	SMILES	other results
1110	N=C(N)N[C@@H]1C[C@@H](C(=O)N[C@H]2CN[C@@H](C(=O)N[C@@H](Cc3ccc(O)cc3)C(N)=O)C2)N(C(=O)CN(CCNC(=O)[C@H](CCCCNC(=O)[C@@H]2C[C@@H](NC(=N)N)CN2C(=O)[C@H]2C[C@@H](N)CN2C(=O)[C@@H](N)CCCCNC(=O)c2cnccn2)NC(=O)[C@@H]2C[C@@H](NC(=N)N)CN2C(=O)[C@H]2C[C@@H](N)CN2C(=O)[C@@H](N)CCCCNC(=O)c2cnccn2)C(=O)Cn2cnc3c(=O)[nH]c(N)nc32)C1	–
660	N=C(N)N[C@H]1CN[C@H](C(=O)N[C@H]2CN[C@@H](C(=O)N[C@@H](Cc3cccc4ccccc34)C(=O)NCCCC[C@H](NC(=O)[C@H](Cc3cccc4ccccc34)NC(=O)[C@H]3C[C@@H](NC(=O)[C@@H]4C[C@@H](NC(=N)N)CN4)CN3)C(=O)NCCN(CC(=O)NCCN(CC(=O)N[C@@H](Cc3cccc4ccccc34)C(=O)N[C@@H](Cc3ccc(O)cc3)C(N)=O)C(=O)Cn3cnc4c(=O)[nH]c(N)nc43)C(=O)Cn3cnc4c(=O)[nH]c(N)nc43)C2)C1	–
400 to 410	N=C(N)N[C@@H]1C[C@@H](C(=O)NCCN(CC(=O)N[C@@H](CCCCNC(=O)c2ccc(B(O)O)cc2)C(=O)N[C@@H](Cc2ccc(O)cc2)C(N)=O)C(=O)Cn2cnc3c(=O)[nH]c(N)nc32)N(C(=O)[C@H](CCCCNC(=O)[C@@H]2C[C@@H](NC(=N)N)CN2C(=O)[C@@H]2C[C@@H](NC(=N)N)CN2C(=O)[C@H]2C[C@@H](N)CN2)NC(=O)[C@@H]2C[C@@H](NC(=N)N)CN2C(=O)[C@@H]2C[C@@H](NC(=N)N)CN2C(=O)[C@H]2C[C@@H](N)CN2)C1	Kd [2]: 1480 nM; Kd [3]: 1140 nM; Kd [4]: 3.52 µM; Activity [5]: Active; Activity [6]: Active; Activity [7]: Active
1180	N=C(N)N[C@H]1CN[C@H](C(=O)N2C[C@H](N)C[C@@H]2C(=O)NCCN(CC(=O)NCCCC[C@H](NC(=O)CN(CCNC(=O)[C@H]2C[C@@H](N)CN2C(=O)[C@@H]2C[C@@H](NC(=N)N)CN2)C(=O)Cn2cnc3c(=O)[nH]c(N)nc32)C(=O)NCCN(CC(=O)N[C@@H](CCCCNC(=O)c2cnccn2)C(=O)N[C@@H](CCCCNC(=O)c2ccc(B(O)O)cc2)C(=O)N[C@@H](Cc2ccc(O)cc2)C(N)=O)C(=O)Cn2cnc3c(=O)[nH]c(N)nc32)C(=O)Cn2cnc3c(=O)[nH]c(N)nc32)C1	–
630	N=C(N)N[C@@H]1C[C@@H](C(=O)NCCN(CC(=O)N[C@@H](CCCCNC(=O)c2ccc(B(O)O)cc2)C(=O)N[C@@H](Cc2ccc(O)cc2)C(N)=O)C(=O)Cn2cnc3c(=O)[nH]c(N)nc32)N(C(=O)[C@H](CCCCNC(=O)[C@@H]2C[C@@H](NC(=N)N)CN2C(=O)[C@H]2C[C@@H](NC(=O)[C@@H]3C[C@@H](NC(=N)N)CN3)CN2)NC(=O)[C@@H]2C[C@@H](NC(=N)N)CN2C(=O)[C@H]2C[C@@H](NC(=O)[C@@H]3C[C@@H](NC(=N)N)CN3)CN2)C1	–
1300	N=C(N)N[C@@H]1C[C@@H](C(=O)N2C[C@H](NC(=N)N)C[C@H]2C(=O)N[C@@H](CCCCNC(=O)c2cnccn2)C(=O)N[C@@H](Cc2ccc(O)cc2)C(N)=O)N(C(=O)[C@H](CCCCNC(=O)[C@H](CCCCNC(=O)c2cnccn2)NC(=O)[C@H]2C[C@@H](NC(=O)[C@@H]3C[C@@H](NC(=N)N)CN3)CN2)NC(=O)[C@H](CCCCNC(=O)c2cnccn2)NC(=O)[C@H]2C[C@@H](NC(=O)[C@@H]3C[C@@H](NC(=N)N)CN3)CN2)C1	–
720	N=C(N)N[C@@H]1C[C@@H](C(=O)N2C[C@H](N)C[C@@H]2C(=O)N[C@@H](Cc2ccc(O)cc2)C(N)=O)N(C(=O)[C@H]2C[C@@H](N)CN2C(=O)[C@H](CCCCNC(=O)[C@H]2C[C@@H](N)CN2C(=O)[C@@H]2C[C@@H](NC(=N)N)CN2C(=O)[C@H]2C[C@@H](N)CN2)NC(=O)[C@H]2C[C@@H](N)CN2C(=O)[C@@H]2C[C@@H](NC(=N)N)CN2C(=O)[C@H]2C[C@@H](N)CN2)C1	–
1120	N=C(N)N[C@@H]1C[C@@H](C(=O)NCCCC[C@H](NC(=O)[C@@H]2C[C@@H](NC(=N)N)CN2C(=O)[C@H]2C[C@@H](N)CN2C(=O)[C@@H]2C[C@@H](NC(=N)N)CN2)C(=O)N[C@@H](CCCCNC(=O)c2cnccn2)C(=O)N[C@@H](CCCCNC(=O)c2cnccn2)C(=O)NCCN(CC(=O)N[C@@H](Cc2ccc(O)cc2)C(N)=O)C(=O)Cn2cnc3c(=O)[nH]c(N)nc32)N(C(=O)[C@H]2C[C@@H](N)CN2C(=O)[C@@H]2C[C@@H](NC(=N)N)CN2)C1	–
